Source: ChEMBL document CHEMBL3045357, “DNA adducts as biomarkers for oxidative and genotoxic stress from pesticides in crop plants” (J Agric Food Chem, 2008)

What was measured:
Assay type in all cases: organism-based
Conditions in all cases: in vivo, other, 336 h
Cucurbita pepo [1] = assay: Genotoxicity in Cucurbita pepo (pumpkin) exposed to compound through spray 4 times over 2 weeks assessed as relative adduct level A5 measured per 10^9 nucleotides using [32P]labeling based autoradiography relative to untreated control
How it was run: (§1)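 Plants (2–6 weeks grown), groups of 2–4, sprayed 4 times over 2 weeks with formulations diluted per label (chlorothalonil 1:256, carbaryl 1:64 in water); controls water-sprayed. DNA from 1 g leaf via DNeasy Maxi kit. 10 µg DNA digested with micrococcal nuclease/spleen phosphodiesterase (4 h, 37 °C), NP1-enriched (45 min, 37 °C), labelled with [γ-32P]ATP/T4 kinase (45 min, 37 °C).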

Phaseolus vulgaris [2] = assay: Genotoxicity in Phaseolus vulgaris (bush beans) exposed to compound through spray 4 times over 2 weeks assessed as relative adduct level A3 measured per 10^9 nucleotides using HX-dG internal standard using [32P]labeling based autoradiography relative to untreated control; how it was run: as §1
Phaseolus vulgaris [3] = assay: Genotoxicity in Phaseolus vulgaris (bush beans) exposed to compound through spray 4 times over 2 weeks assessed as relative adduct level A5 measured per 10^9 nucleotides using HX-dG internal standard using [32P]labeling based autoradiography relative to untreated control; how it was run: as §1
Phaseolus vulgaris [4] = assay: GenoToxicity in Phaseolus vulgaris (bush beans) exposed to compound through spray 4 times over 2 weeks assessed as relative adduct level A5 measured per 10^9 nucleotides using [32P]labeling based autoradiography relative to untreated control; how it was run: as §1
Cucurbita pepo [5] = assay: Genotoxicity in Cucurbita pepo (pumpkin) exposed to compound through spray 4 times over 2 weeks assessed as relative adduct level A6 measured per 10^9 nucleotides using HX-dG internal standard using [32P]labeling based autoradiography relative to untreated control; how it was run: as §1
Phaseolus vulgaris [6] = assay: Genotoxicity in Phaseolus vulgaris (bush beans) exposed to compound through spray 4 times over 2 weeks assessed as relative adduct level A2 measured per 10^9 nucleotides using HX-dG internal standard using [32P]labeling based autoradiography relative to untreated control; how it was run: as §1
Cucurbita pepo [7] = assay: Genotoxicity inCucurbita pepo (pumpkin) exposed to compound through spray 4 times over 2 weeks assessed as relative adduct level A4 measured per 10^9 nucleotides using HX-dG internal standard using [32P]labeling based autoradiography relative to untreated control
How it was run: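 Plants grown 2-6 weeks, groups of 2-4 sprayed four times over 2 weeks with label-rate formulations; water-sprayed controls. Leaf DNA kit-extracted. 10 µg DNA digested with micrococcal nuclease/spleen phosphodiesterase 4 h at 37 °C. NP1-enriched, then labeled with [γ-32P]ATP/T4 kinase 45 min at 37 °C. 2D PEI-cellulose TLC, imager readout. Samples spiked with 50 fmol HX-dG standard.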

Vitis vinifera [8] = assay: Genotoxicity in Vitis vinifera exposed to compound through spray 4 times over 2 weeks assessed as relative adduct level A1 measured per 10^9 nucleotides using [32P]labeling based autoradiography relative to untreated control; how it was run: as §1
Glycine max [9] = assay: Genotoxicity in Glycine max (soybean) exposed to compound through spray 4 times over 2 weeks assessed as relative adduct level A1 measured per 10^9 nucleotides using HX-dG internal standard using [32P]labeling based autoradiography relative to untreated control; how it was run: as §1
Cucurbita pepo [10] = assay: Genotoxicity in Cucurbita pepo (pumpkin) exposed to compound through spray 4 times over 2 weeks assessed as relative adduct level A3 measured per 10^9 nucleotides using HX-dG internal standard using [32P]labeling based autoradiography relative to untreated control; how it was run: as §1
Phaseolus vulgaris [11] = assay: Genotoxicity in Phaseolus vulgaris (bush beans) exposed to compound through spray 4 times over 2 weeks assessed as relative adduct level A3 measured per 10^9 nucleotides using [32P]labeling based autoradiography relative to untreated control; how it was run: as §1
Phaseolus vulgaris [12] = assay: Genotoxicity in Phaseolus vulgaris (bush beans) exposed to compound through spray 4 times over 2 weeks assessed as relative adduct level A2 measured per 10^9 nucleotides using [32P]labeling based autoradiography relative to untreated control; how it was run: as §1
Cucumis sativus [13] = assay: Genotoxicity in Cucumis sativus (cucumber) exposed to compound through spray 4 times over 2 weeks assessed as relative adduct level A1 measured per 10^9 nucleotides using [32P]labeling based autoradiography relative to untreated control; how it was run: as §1
Glycine max [14] = assay: Genotoxicity in Glycine max (soybean) exposed to compound through spray 4 times over 2 weeks assessed as relative adduct level A6 measured per 10^9 nucleotides using HX-dG internal standard using [32P]labeling based autoradiography relative to untreated control; how it was run: as §1
Glycine max [15] = assay: Genotoxicity in Glycine max (soybean) exposed to compound through spray 4 times over 2 weeks assessed as relative adduct level A5 measured per 10^9 nucleotides using HX-dG internal standard using [32P]labeling based autoradiography relative to untreated control; how it was run: as §1
Vitis vinifera [16] = assay: Genotoxicity in Vitis vinifera exposed to compound through spray 4 times over 2 weeks assessed as relative adduct level A2 measured per 10^9 nucleotides using [32P]labeling based autoradiography relative to untreated control; how it was run: as §1
Phaseolus vulgaris [17] = assay: Genotoxicity in Phaseolus vulgaris (bush beans) exposed to compound through spray 4 times over 2 weeks assessed as relative adduct level A6 measured per 10^9 nucleotides using [32P]labeling based autoradiography relative to untreated control; how it was run: as §1
Vitis vinifera [18] = assay: Genotoxicity in Vitis vinifera exposed to compound through spray 4 times over 2 weeks assessed as relative adduct level A1 measured per 10^9 nucleotides using HX-dG internal standard using [32P]labeling based autoradiography relative to untreated control; how it was run: as §1
Glycine max [19] = assay: Genotoxicity in Glycine max (soybean) exposed to compound through spray 4 times over 2 weeks assessed as HNE-dG adducts measured per 10^9 nucleotides using [32P]labeling based autoradiography (reference value: 2 no unit); how it was run: as §1
Glycine max [20] = assay: Genotoxicity in Glycine max (soybean) exposed to compound through spray 4 times over 2 weeks assessed as relative adduct level A3 measured per 10^9 nucleotides using [32P]labeling based autoradiography relative to untreated control; how it was run: as §1
Cucumis sativus [21] = assay: Genotoxicity in Cucumis sativus (cucumber) exposed to compound through spray 4 times over 2 weeks assessed as relative adduct level A3 measured per 10^9 nucleotides using HX-dG internal standard using [32P]labeling based autoradiography relative to untreated control; how it was run: as §1
Glycine max [22] = assay: Genotoxicity in Glycine max (soybean) exposed to compound through spray 4 times over 2 weeks assessed as relative adduct level A5 measured per 10^9 nucleotides using [32P]labeling based autoradiography relative to untreated control; how it was run: as §1
Cucumis sativus [23] = assay: Genotoxicity in Cucumis sativus (cucumber) exposed to compound through spray 4 times over 2 weeks assessed as relative adduct level A2 measured per 10^9 nucleotides using HX-dG internal standard using [32P]labeling based autoradiography relative to untreated control; how it was run: as §1
Cucumis sativus [24] = assay: Genotoxicity in Cucumis sativus (cucumber) exposed to compound through spray 4 times over 2 weeks assessed as relative adduct level A1 measured per 10^9 nucleotides using HX-dG internal standard using [32P]labeling based autoradiography relative to untreated control; how it was run: as §1
Phaseolus vulgaris [25] = assay: Genotoxicity in Phaseolus vulgaris (bush beans) exposed to compound through spray 4 times over 2 weeks assessed as relative adduct level A4 measured per 10^9 nucleotides using [32P]labeling based autoradiography relative to untreated control; how it was run: as §1

N#Cc1c(Cl)c(Cl)c(Cl)c(C#N)c1Cl [CHLOROTHALONIL]
Activity (Cucurbita pepo [1]): 63
Activity (Phaseolus vulgaris [2]): 5038 cpm
Activity (Phaseolus vulgaris [3]): 4410 cpm
Activity (Phaseolus vulgaris [4]): 127
Activity (Cucurbita pepo [5]): 71701 cpm
Activity (Phaseolus vulgaris [6]): 5697 cpm
Activity (Cucurbita pepo [7]): 679 cpm
Activity (Vitis vinifera [8]): 36
Activity (Glycine max [9]): 40547 cpm
Activity (Cucurbita pepo [10]): 3033 cpm
Activity (Phaseolus vulgaris [11]): 145
Activity (Phaseolus vulgaris [12]): 164
Activity (Cucumis sativus [13]): 116
Activity (Glycine max [14]): 16472 cpm
Activity (Glycine max [15]): 4613 cpm
Activity (Vitis vinifera [16]): 66
Activity (Phaseolus vulgaris [17]): 174
Activity (Vitis vinifera [18]): 2201 cpm
Activity (Glycine max [19]): 160
Activity (Glycine max [20]): 136
Activity (Cucumis sativus [21]): 10667 cpm
Activity (Glycine max [22]): 91
Activity (Cucumis sativus [23]): 12506 cpm
Activity (Cucumis sativus [24]): 5420 cpm
Activity (Phaseolus vulgaris [25]): 81
